The text below walks through data of paper PMC3656968 (Journal of medicinal chemistry, 2013).

Like-named read-outs stand apart in the source and are kept apart here. Marks after values point to notes of the source that are not given here.

Data set [1] addresses T1, human serum albumin (HSA) (Homo sapiens, UniProt P02768). The following applies: cited from earlier work.
Data set [2] deals with T1, human serum albumin (HSA). The conditions noted are these: 0.1 mM probe, 4.5% w/v HSA; cited from earlier work.
For data set [3] the following is noted: absence of HSA, cited from earlier work.
For data set [4], the target named is T1, human serum albumin (HSA). The data set is described as follows: T1 weighted MR image of samples with or without HSA. The following applies: 0.1 mM compound, with or without 4.5 % w/v HSA. The gist of the method: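 Samples of 0.1 mM compound, with or without 4.5% w/v HSA, imaged side by side with a T1-weighted sequence (TR/TE/flip angle 25 ms/4.7 ms/70°). Signal intensity read for each sample.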

Data set [5] in a line: Relaxivity in HEPES buffer in the absence of HSA. The conditions noted are these: 50 mM HEPES buffer pH 7.4, 37 °C. In kind it is physicochemical. The gist of the method:
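Complex solid redissolved in 50 mM HEPES and filtered, with Gd concentration set by ICP-MS. Longitudinal relaxation (1/T1) measured at 0.47 and 1.41 T without HSA at 0.05-0.4 mM complex, in 50 mM HEPES pH 7.4 at 37 °C. r1 taken as slope of 1/T1 versus Gd concentration (mM). Error estimated at ±10% of value.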

The target of data set [6] is T1, human serum albumin (HSA). The data set is described as follows: Relaxivity in the presence of 4.5% w/v HSA. The conditions noted are these: 50 mM HEPES buffer pH 7.4, 37 °C. In short, it runs like this: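 Complex in 50 mM HEPES with 4.5% w/v HSA, pH 7.4, 37 °C, with Gd content quantified by ICP-MS. 1/T1 recorded at 0.47 and 1.41 T across several complex concentrations. Observed relaxivity is the slope of 1/T1 against Gd concentration (mM). Estimated error is ±10% of the measured value.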

For data set [7], the target named is T1, human serum albumin (HSA). Nature of the data set: Ultrafiltration assay of binding to HSA. The following applies: for % bound to 4.5% HSA: 0.1 mM probe, 4.5% w/v HSA in 50 mM HEPES, ultrafiltration; for binding to HSA on average: average of the diastereoisomers Gd(6a) and Gd(6b), 0.1 mM, 4.5% w/v HSA. The gist of the method:
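Complex at a constant 0.1 mM (50 mM HEPES, concentration by ICP-MS) with 4.5% w/v HSA, ultrafiltered through a 5000 MW cutoff membrane. Compared against the filtrate of an HSA-free solution. Unbound and total Gd measured directly by ICP-MS, and binding given as percent bound to HSA. Error estimated at ±10%.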

T1 sequence (P02768 25-609): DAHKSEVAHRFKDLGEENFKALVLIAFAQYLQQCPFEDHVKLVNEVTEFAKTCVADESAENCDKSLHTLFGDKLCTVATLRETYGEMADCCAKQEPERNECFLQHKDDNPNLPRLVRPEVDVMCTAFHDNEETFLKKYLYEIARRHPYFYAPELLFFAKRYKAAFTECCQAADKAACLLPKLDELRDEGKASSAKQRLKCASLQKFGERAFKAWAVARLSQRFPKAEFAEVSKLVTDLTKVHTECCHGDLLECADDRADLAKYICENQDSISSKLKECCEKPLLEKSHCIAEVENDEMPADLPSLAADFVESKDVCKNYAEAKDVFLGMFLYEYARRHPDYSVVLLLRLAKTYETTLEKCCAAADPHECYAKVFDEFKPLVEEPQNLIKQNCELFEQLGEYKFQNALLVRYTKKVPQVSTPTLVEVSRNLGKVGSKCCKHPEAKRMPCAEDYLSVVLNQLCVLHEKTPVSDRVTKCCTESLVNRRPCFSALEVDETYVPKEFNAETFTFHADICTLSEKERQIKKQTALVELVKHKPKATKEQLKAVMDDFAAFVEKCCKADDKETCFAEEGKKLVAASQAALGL

With `O=C([O-])CN(CCN(CC(=O)[O-])C[C@H](COP(=O)([O-])OC1CCC(c2ccccc2)(c2ccccc2)CC1)N(CC(=O)[O-])CC(=O)[O-])CC(=O)[O-].[Gd+3].[H+].[H+].[H+]` [MS-325, gadofosveset], the “r1^obs 4.5% HSA” value is given as 42 ^a mM^−1s^−1 in data set [1] (0.47T) and 23.8 ^a mM^−1s^−1 in data set [1] (1.41T). Moreover, the “% bound to 4.5% HSA” value in data set [2] was 88% ^a. Besides, the figures for the “r1^free” value in data set [3] (0.47T) and in data set [3] (1.41T) were 6.6 ^a mM^−1s^−1 and 5.5 ^a mM^−1s^−1, respectively. The “signal / contrast in T1 weighted image with versus without HSA” value in data set [4] is on record as “increased signal in presence of HSA”.

As for `C[C@H](NC(=O)C(N)CN1CCN(CC(=O)O)CCN(CC(=O)O)CCN(CC(=O)O)CC1)c1ccccc1` (stereo partly drawn) [Gd(2), 2,2′,2″-(10-(2-amino-3-oxo-3-(((S)-1-phenylethyl)amino)propyl)-1,4,7,10-tetraazacyclododecane-1,4,7-triyl)triacetic acid], the “r1^free” value is 4.8 mM⁻¹ s⁻¹ in data set [5] (0.47T) and 3.9 mM⁻¹ s⁻¹ in data set [5] (1.41T). For the same molecule, the figures for the “r1^obs 4.5% HSA” value in data set [6] (0.47T) and in data set [6] (1.41T) were 7.1 mM⁻¹ s⁻¹ and 5.9 mM⁻¹ s⁻¹, respectively. Besides, in data set [7], the “% bound to 4.5% HSA” value was 7%.

`NC(Cc1cc(I)c(O)c(I)c1)C(=O)NC(CN1CCN(CC(=O)O)CCN(CC(=O)O)CCN(CC(=O)O)CC1)C(=O)O` (stereo not drawn) [Gd(4), 2,2′,2″-(10-(2-(2-amino-3-(4-hydroxy-3,5-diiodophenyl)propanamido)-2-carboxyethyl)-1,4,7,10-tetraazacyclododecane-1,4,7-triyl)triacetic acid]: the “r1^free” value in data set [5] (0.47T) was 6.1 mM⁻¹ s⁻¹; in data set [5] (1.41T), 5.8 mM⁻¹ s⁻¹. In addition, the “r1^obs 4.5% HSA” value came to 23.7 mM⁻¹ s⁻¹ in data set [6] (0.47T) and 17.4 mM⁻¹ s⁻¹ in data set [6] (1.41T). Moreover, the “% bound to 4.5% HSA” value in data set [7] turned out to be 20%.

Take `COC(=O)CNC(=O)C(CN1CCN(CC(=O)O)CCN(CC(=O)O)CCN(CC(=O)O)CC1)NC(=O)C(N)Cc1cc(I)c(O)c(I)c1` (stereo not drawn) [Gd(5), 2,2′,2″-(10-(2-(2-amino-3-(4-hydroxy-3,5-diiodophenyl)propanamido)-3-((2-methoxy-2-oxoethyl)amino)-3-oxopropyl)-1,4,7,10-tetraazacy-clododecane-1,4,7-triyl)triacetic acid]: the “r1^free” value in data set [5] (0.47T) amounted to 6.9 mM⁻¹ s⁻¹; in data set [5] (1.41T), 6.3 mM⁻¹ s⁻¹. The results for the “r1^obs 4.5% HSA” value in data set [6] (0.47T) and in data set [6] (1.41T) were 20.9 mM⁻¹ s⁻¹ and 16.7 mM⁻¹ s⁻¹, respectively. In addition, in data set [7], the “% bound to 4.5% HSA” value worked out at 25%.

For `C[C@H](NC(=O)C(CN1CCN(CC(=O)O)CCN(CC(=O)O)CCN(CC(=O)O)CC1)NC(=O)C(N)Cc1cc(I)c(O)c(I)c1)c1ccccc1` (single isomer, unassigned) [Gd(6a)], the figures for the “r1^free” value in data set [5] (0.47T) and in data set [5] (1.41T) were 7.1 mM⁻¹ s⁻¹ and 6.6 mM⁻¹ s⁻¹, respectively. For the same molecule, the entries for the “r1^obs 4.5% HSA” value in data set [6] (0.47T) and in data set [6] (1.41T) were 18.5 mM⁻¹ s⁻¹ and 10.9 mM⁻¹ s⁻¹, respectively. The “% bound to 4.5% HSA” value in data set [7] is reported as 34%. Further, the “binding to HSA on average” value in data set [7] was 37%.

`C[C@H](NC(=O)C(CN1CCN(CC(=O)O)CCN(CC(=O)O)CCN(CC(=O)O)CC1)NC(=O)C(N)Cc1cc(I)c(O)c(I)c1)c1ccccc1` (single isomer, unassigned) [Gd(6b)]: the entries for the “r1^free” value in data set [5] (0.47T) and in data set [5] (1.41T) were 6.8 mM⁻¹ s⁻¹ and 6.1 mM⁻¹ s⁻¹, respectively. Besides, the entries for the “r1^obs 4.5% HSA” value in data set [6] (0.47T) and in data set [6] (1.41T) were 18.4 mM⁻¹ s⁻¹ and 11.7 mM⁻¹ s⁻¹, respectively. Moreover, the “% bound to 4.5% HSA” value in data set [7] is reported as 39%. Further, the “binding to HSA on average” value in data set [7] was determined as 37%.
